Publication PMC3181111 (ACS chemical neuroscience, 2011)

Test system: male C57BL/6J mice
Assay: Mouse tail suspension test
Assay type: in vivo
Conditions: 30 minutes, vs water vehicle
Method in brief: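 Mice suspended by the tail with adhesive tape from a metal bar 30 cm high. Drugs given i.p. 30 min before testing. Reference inhibitors were in sterile water; test compounds were in DMSO at 2% (0.01 mL/g) or 100% (0.002 mL/g). Immobility time was scored by a blinded observer from 6-min video, n = 7–9, with one-way ANOVA and Tukey posthoc.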

Row | Structure (SMILES) | Immobility time in tail suspension test (10 mg/kg i.p.) | Immobility time in tail suspension test (3 mg/kg i.p.)
1 | COCCCC/C(=N\OCCN)c1ccc(C(F)(F)F)cc1 [fluvoxamine] | decreased immobility times | 
2 | CNCCCN1c2ccccc2CCc2ccccc21 [desipramine] |  | decreased immobility times
